Hits are enriched below; roughly 5.1% of the tested compounds scored in any of these assays.
STAT1 inh = reduces IFN-gamma driven STAT1 reporter signal; NIH 3T3 STAT1-luciferase reporter, luminescence; inhibition, % at 5.5 µM; actives 0.35% (n = 200,000); AID 920;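 active = inhibition above a set limit, the mean inhibition across all tested compounds plus 3 SD, cut at about 34% in these data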
STAT3 inh-1 = inhibitors of IL-6 induced STAT3 signaling; actives 0.89% (n = 190,000); inhibition, % at 5.5 µM; U3A cells, IL-6 STAT3-luciferase reporter, luminescence; host cell line lacks STAT1;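 active = inhibition above the mean inhibition across all screened compounds plus 3 SD, cut at about 44% in these data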
STAT1 act = increases IFN-gamma driven STAT1 reporter signal. NIH 3T3 STAT1-luciferase reporter, luminescence; 100% = IFN-gamma alone, no compound. activation (% of control), % at 5.5 µM. actives 2.6% (n = 200,000). AID 932;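 active = activation above the screen-wide mean activation plus 3 SD, cut at about 130% in these data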
APP 5'UTR act = APP 5'UTR luciferase reporter activation; SH-SY5Y APP 5'UTR luciferase reporter, luminescence; zero percent = DMSO vehicle wells; activation, % at 2 µM; actives 1% (n = 190,000); AID 1276;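 active = activation above a set limit, based on mean plus 3 SD of controls, cut at about 140% in these data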
STAT3 activator = activators of IL-6 induced STAT3 signaling; activation (% of control), % at 5.6 µM; AID 871; actives 0.91% (n = 190,000); U3A cells, IL-6 STAT3-luciferase reporter, luminescence; 100% = signal with IL-6 EC80 alone;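 active = activation above the screen-wide mean of compound activation plus 3 SD, cut at about 130% in these data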
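Material: STAT1-lacking human U3A cells, STAT3 luciferase reporter | Benchmarks: IL-6-only wells as 100% reference | Probe or stimulus: IL-6 (33 ng/mL) | Timing: Compound 1 h, then IL-6 6 h at 37 °C | Detection: Luminescence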
NF-kB neuron act = compounds increasing NF-kB expression in human neuronal cells; fold change at 12.5 µM; actives 1.6% (n = 190,000); AID 1239; NF-kB reporter expression; hits give high values; in the data active = fold change above about 3.3
STAT3 inh-2 = confirmation of STAT3 signaling inhibitors. shares compounds with STAT3 inh-1. U3A cells, IL-6 STAT3 luciferase reporter, luminescence; cell line lacks STAT1. inhibition, % at 5.7 µM. actives 45% (n = 1,200);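 active = inhibition above the hit cutoff computed for the primary STAT3 screen, cut at about 44% in these data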
NFkB inh 2 = counter-screen for STAT3 inhibitors: NF-kappaB inhibition; AID 1308; actives 36% (n = 1,200); shares compounds with STAT3 inh-1; HEK293T NF-kB luciferase reporter, TNF-alpha induced; inhibition, % at 5.7 µM;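 active = inhibition above the mean of solvent-only control wells plus 3 SD, cutoff set per campaign, cut at about 13% in these data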
STAT1 inh 2 = counter-screen for STAT3 inhibitors: STAT1 inhibition | NIH 3T3 STAT1-luciferase reporter, IFN-gamma induced, luminescence | shares compounds with STAT3 inh-1 | actives 27% (n = 1,200) | inhibition, % at 5.7 µM;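 active = inhibition above the mean plus 3 SD of solvent-only control wells, limit set per screening run, cut at about 16% in these data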
Hits are given with their value.

For c1ccc2oc(-c3csc(N4CCOCC4)n3)cc2c1 the results were STAT1 inh inactive, STAT3 inh-1 58, STAT1 act inactive, APP 5'UTR act 138, STAT3 activator inactive, NF-kB neuron act 5.8, STAT3 inh-2 inactive, NFkB inh 2 inactive and STAT1 inh 2 inactive.
For CCn1nc(C(=O)OCC(=O)Nc2nc(-c3ccc(OC)cc3)cs2)c2ccccc2c1=O the results were STAT1 inh inactive, STAT3 inh-1 inactive, STAT1 act inactive, APP 5'UTR act inactive, STAT3 activator inactive and NF-kB neuron act inactive.
Screening Cc1ccc(S(=O)(=O)Nc2ccc(-c3cn4ccc(C)cc4n3)cc2)cc1 returned STAT1 inh inactive, STAT3 inh-1 inactive, STAT1 act inactive, APP 5'UTR act inactive, STAT3 activator inactive and NF-kB neuron act inactive.
c1ccc(-c2csc(-n3cccn3)n2)cc1 was read as STAT1 inh inactive, STAT3 inh-1 inactive, STAT1 act inactive, APP 5'UTR act inactive, STAT3 activator inactive and NF-kB neuron act inactive.
Screening CCn1c2c(c(=N)c3c1CCC3)CCC2 returned STAT1 inh inactive, STAT3 inh-1 inactive, STAT1 act inactive, APP 5'UTR act inactive, STAT3 activator inactive and NF-kB neuron act inactive.
Nc1cc(Cl)ccc1N1CCCCCC1 was read as STAT1 inh inactive, STAT3 inh-1 inactive, STAT1 act inactive, APP 5'UTR act inactive, STAT3 activator inactive and NF-kB neuron act inactive.
Screening Cc1cccc(-c2cc3nc4c(c(N5CCCC(O)C5)n3n2)CCC4)c1 (centres undefined) returned STAT1 inh inactive, STAT3 inh-1 inactive, STAT1 act inactive, APP 5'UTR act inactive, STAT3 activator inactive and NF-kB neuron act inactive.
`CC(C)N1C(=O)CCC1C(=O)NCc1ccco1` (centres undefined) gave STAT1 inh inactive, STAT3 inh-1 inactive, STAT1 act inactive, APP 5'UTR act inactive, STAT3 activator inactive and NF-kB neuron act inactive.
Screening Cc1nnc(SCC(=O)N2c3ccccc3CC2C)[nH]c1=O (centres undefined) returned STAT1 inh inactive, STAT3 inh-1 inactive, STAT1 act inactive, APP 5'UTR act inactive, STAT3 activator inactive and NF-kB neuron act inactive.
For Clc1ccc2ncc(-c3nnnn3-c3ccccc3)c(-c3ccccc3)c2c1 the results were STAT1 inh inactive, STAT3 inh-1 60.6, STAT1 act inactive, APP 5'UTR act inactive, STAT3 activator inactive, NF-kB neuron act inactive, STAT3 inh-2 43.9, NFkB inh 2 inactive and STAT1 inh 2 inactive.
For N#Cc1c(/N=C/c2cccs2)sc2c1CCCCC2 the results were STAT1 inh inactive, STAT3 inh-1 67, STAT1 act inactive, APP 5'UTR act 148, STAT3 activator inactive, NF-kB neuron act inactive, STAT3 inh-2 inactive, NFkB inh 2 inactive and STAT1 inh 2 inactive.
For c1ccc2c(c1)[nH]c1c(N3CCCC3)ncnc12 the results were STAT1 inh inactive, STAT3 inh-1 46, STAT1 act inactive, APP 5'UTR act inactive, STAT3 activator inactive, NF-kB neuron act inactive, STAT3 inh-2 inactive, NFkB inh 2 18 and STAT1 inh 2 23.
`O=C(Nc1ccncc1)c1ccc2c(c1)C(=O)N(C1CCCCC1)C2=O` gave STAT1 inh inactive, STAT3 inh-1 75, STAT1 act inactive, APP 5'UTR act inactive, STAT3 activator inactive, NF-kB neuron act inactive, STAT3 inh-2 66, NFkB inh 2 inactive and STAT1 inh 2 inactive.
`COc1ccc(S(=O)(=O)NNC(=O)C2CC(c3cccnc3)=NO2)cc1` (centres undefined) gave STAT1 inh inactive, STAT3 inh-1 inactive, STAT1 act inactive, APP 5'UTR act inactive, STAT3 activator inactive and NF-kB neuron act inactive.
For COc1ccc2c(c1OC)C(=O)N1c3cccc(Cl)c3C(=O)OC21 (centres undefined) the results were STAT1 inh inactive, STAT3 inh-1 inactive, STAT1 act inactive, APP 5'UTR act inactive, STAT3 activator inactive and NF-kB neuron act inactive.

Bioassay records: PubChem BioAssay, several laboratories
